In ChEMBL document CHEMBL3120060, “Synthesis, in vitro anticancer evaluation and in silico studies of novel imidazo[2,1-b]thiazole derivatives bearing pyrazole moieties” (2014):

Assays:
Type in all cases: functional
SNB-75 = assay: Cytotoxicity against human SNB75 cells assessed as cell growth at 10 uM after 48 hrs by SRB assay; details: SNB-75, 48 h, read-out: Activity
In short: (§1)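 NCI-60 single-dose screen. Cell lines grown in RPMI 1640 with 5% FBS and 2 mM L-glutamine, plated at 5000–40,000 cells/well according to doubling time, then preincubated 24 h at 37 °C in 5% CO2. Compounds dissolved in DMSO, tested at 10^-5 M for 48 h. Adherent cells fixed with cold TCA (10% final) and stained with 0.4% SRB in 1% acetic acid. Growth expressed as percent of untreated control.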

SN12C = assay: Cytotoxicity against human SN12C cells assessed as cell growth at 10 uM after 48 hrs by SRB assay; details: read-out: Activity; in short: as §1
CAKI-1 = assay: Cytotoxicity against human CAKI-1 cells assessed as cell growth at 10 uM after 48 hrs by SRB assay; details: CAKI-1, 48 h, read-out: Activity; in short: as §1
SF-268 = assay: Cytotoxicity against human SF268 cells assessed as cell growth at 10 uM after 48 hrs by SRB assay; details: SF-268, 48 h, read-out: Activity; in short: as §1
KM12 = assay: Cytotoxicity against human KM12 cells assessed as cell growth at 10 uM after 48 hrs by SRB assay; details: KM12, 48 h, read-out: Activity; in short: as §1
HCT-116 = assay: Cytotoxicity against human HCT116 cells assessed as cell growth at 10 uM after 48 hrs by SRB assay; details: HCT-116, 48 h, read-out: Activity; in short: as §1
SF-539 = assay: Cytotoxicity against human SF539 cells assessed as cell growth at 10 uM after 48 hrs by SRB assay; details: SF-539, 48 h, read-out: Activity; in short: as §1
MDA-MB-435 = assay: Cytotoxicity against human MDA-MB-435 cells assessed as cell growth at 10 uM after 48 hrs by SRB assay; details: MDA-MB-435, 48 h, read-out: Activity; in short: as §1
CCRF-CEM = assay: Cytotoxicity against human CCRF-CEM cells assessed as cell growth at 10 uM after 48 hrs by SRB assay; details: read-out: Activity; in short: as §1
SK-OV-3 = assay: Cytotoxicity against human SKOV3 cells assessed as cell growth at 10 uM after 48 hrs by SRB assay; details: SK-OV-3, 48 h, read-out: Activity; in short: as §1
T47D = assay: Cytotoxicity against human T47D cells assessed as cell growth at 10 uM after 48 hrs by SRB assay; details: read-out: Activity
In short: (§2)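 NCI-60 single-dose screen at 10^-5 M. Adherent lines are grown in RPMI 1640 with 5% FBS and 2 mM L-glutamine, seeded at 5000–40,000 cells/well by doubling time, and preincubated 24 h at 37 °C in 5% CO2. Drug is added from DMSO stock diluted in medium, then 48 h. Cells are fixed in cold TCA (final 10%) for 60 min and stained with 0.4% SRB in 1% acetic acid. Growth is expressed as % of untreated control using time-zero plates.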

NCI-H226 = assay: Cytotoxicity against human NCI-H226 cells assessed as cell growth at 10 uM after 48 hrs by SRB assay; details: NCI-H226, 48 h, read-out: Activity; in short: as §1
HCC 2998 = assay: Cytotoxicity against human HCC2998 cells assessed as cell growth at 10 uM after 48 hrs by SRB assay; details: HCC 2998, 48 h, read-out: Activity; in short: as §1
NCI-H460 = assay: Cytotoxicity against human NCI-H460 cells assessed as cell growth at 10 uM after 48 hrs by SRB assay; details: NCI-H460, 48 h, read-out: Activity; in short: as §1
HOP-92 = assay: Cytotoxicity against human HOP92 cells assessed as cell growth at 10 uM after 48 hrs by SRB assay; details: HOP-92, 48 h, read-out: Activity; in short: as §1
DU-145 = assay: Cytotoxicity against human DU145 cells assessed as cell growth at 10 uM after 48 hrs by SRB assay; details: DU-145, 48 h, read-out: Activity; in short: as §1
LOX IMVI = assay: Cytotoxicity against human LOXIMVI cells assessed as cell growth at 10 uM after 48 hrs by SRB assay; details: read-out: Activity; in short: as §1
TK-10 = assay: Cytotoxicity against human TK10 cells assessed as cell growth at 10 uM after 48 hrs by SRB assay; details: TK-10, 48 h, read-out: Activity; in short: as §2
NCI-H522 = assay: Cytotoxicity against human NCI-H522 cells assessed as cell growth at 10 uM after 48 hrs by SRB assay; details: NCI-H522, 48 h, read-out: Activity; in short: as §1
PC-3 = assay: Cytotoxicity against human PC3 cells assessed as cell growth at 10 uM after 48 hrs by SRB assay; details: PC-3, 48 h, read-out: Activity; in short: as §1
Malme-3M = assay: Cytotoxicity against human MALME-3M cells assessed as cell growth at 10 uM after 48 hrs by SRB assay; details: read-out: Activity; in short: as §1
NCI-H322M = assay: Cytotoxicity against human NCI-H322M cells assessed as cell growth at 10 uM after 48 hrs by SRB assay; details: read-out: Activity; in short: as §1
RPMI-8226 = assay: Cytotoxicity against human RPMI8226 cells assessed as cell growth at 10 uM after 48 hrs by SRB assay; details: RPMI-8226, 48 h, read-out: Activity; in short: as §1
COLO 205 = assay: Cytotoxicity against human COLO205 cells assessed as cell growth at 10 uM after 48 hrs by SRB assay; details: COLO 205, 48 h, read-out: Activity; in short: as §1
A549 = assay: Cytotoxicity against human A549 cells assessed as cell growth at 10 uM after 48 hrs by SRB assay; details: A549, 48 h, read-out: Activity; in short: as §1
[1] = Cytotoxicity against human OVCAR5 cells assessed as cell growth at 10 uM after 48 hrs by SRB assay; details: OVCAR-5, 48 h, read-out: Activity; in short: as §1
SW-620 = assay: Cytotoxicity against human SW620 cells assessed as cell growth at 10 uM after 48 hrs by SRB assay; details: SW-620, 48 h, read-out: Activity; in short: as §2
OVCAR-8 = assay: Cytotoxicity against human OVCAR8 cells assessed as cell growth at 10 uM after 48 hrs by SRB assay; details: OVCAR-8, 48 h, read-out: Activity; in short: as §1
[2] = Cytotoxicity against human OVCAR4 cells assessed as cell growth at 10 uM after 48 hrs by SRB assay; details: OVCAR-4, 48 h, read-out: Activity; in short: as §1
MOLT-4 = assay: Cytotoxicity against human MOLT4 cells assessed as cell growth at 10 uM after 48 hrs by SRB assay; details: MOLT-4, 48 h, read-out: Activity; in short: as §1
[3] = Cytotoxicity against human NCI-ADR-RES cells assessed as cell growth at 10 uM after 48 hrs by SRB assay; details: read-out: Activity; in short: as §1
SK-MEL-28 = assay: Cytotoxicity against human SK-MEL-28 cells assessed as cell growth at 10 uM after 48 hrs by SRB assay; details: SK-MEL-28, 48 h, read-out: Activity; in short: as §1
SF-295 = assay: Cytotoxicity against human SF295 cells assessed as cell growth at 10 uM after 48 hrs by SRB assay; details: SF-295, 48 h, read-out: Activity; in short: as §1

SMILES | growth at 10 µM (SNB-75) [%] | growth at 10 µM (SN12C) [%] | growth at 10 µM (CAKI-1) [%] | growth at 10 µM (SF-268) [%] | growth at 10 µM (KM12) [%] | growth at 10 µM (HCT-116) [%] | growth at 10 µM (SF-539) [%] | growth at 10 µM (MDA-MB-435) [%] | growth at 10 µM (CCRF-CEM) [%] | growth at 10 µM (SK-OV-3) [%] | growth at 10 µM (T47D) [%] | growth at 10 µM (NCI-H226) [%] | growth at 10 µM (HCC 2998) [%] | growth at 10 µM (NCI-H460) [%] | growth at 10 µM (HOP-92) [%] | growth at 10 µM (DU-145) [%] | growth at 10 µM (LOX IMVI) [%] | growth at 10 µM (TK-10) [%] | growth at 10 µM (NCI-H522) [%] | growth at 10 µM (PC-3) [%] | other results
Cc1ccc(-c2csc3nc(N4NC(=O)CC4=O)cn23)cc1 | 73.3 | 104 | 90.1 | 106 | 115 | 108 | 101 | 90 | 95.6 | 101 | 85.7 | 94.4 | 102 | 111 | 75.1 | 118 | 96.9 | 139 | 95.9 | 87.3 | growth at 10 µM (Malme-3M): 118%; growth at 10 µM (NCI-H322M): 108%; growth at 10 µM (RPMI-8226): 98.1%; growth at 10 µM (COLO 205): 107%; growth at 10 µM (A549): 102%; growth at 10 µM [1]: 108%; growth at 10 µM (SW-620): 103%; growth at 10 µM (OVCAR-8): 99.3%; growth at 10 µM [2]: 99.1%; growth at 10 µM (MOLT-4): 90.3%; growth at 10 µM [3]: 108%; growth at 10 µM (SK-MEL-28): 102%; growth at 10 µM (SF-295): 91.2%
CC1=NN(c2cn3c(-c4ccccc4)csc3n2)C(=O)C1 | 59.4 | 96 | 79.9 | 99.3 | 102 | 96.5 | 89.7 | 92.9 | 95.9 | 88.9 | 89.4 | 101 | 97.3 | 107 | 66.5 | 106 | 90.8 | 125 | 89.2 | 77.6 | growth at 10 µM (Malme-3M): 107%; growth at 10 µM (NCI-H322M): 92.1%; growth at 10 µM (RPMI-8226): 94.2%; growth at 10 µM (COLO 205): 102%; growth at 10 µM (A549): 101%; growth at 10 µM [1]: 96.7%; growth at 10 µM (SW-620): 104%; growth at 10 µM (OVCAR-8): 105%; growth at 10 µM [2]: 98%; growth at 10 µM (MOLT-4): 84.4%; growth at 10 µM [3]: 92.5%; growth at 10 µM (SK-MEL-28): 102%; growth at 10 µM (SF-295): 69.4%
CC1=NN(c2cn3c(-c4ccc(Cl)cc4)csc3n2)C(=O)C1 | 65.3 | 90.9 | 79.3 | 96.3 | 105 | 97.1 | 94.7 | 87.4 | 84.4 | 100 | 73.7 | 95.4 | 100 | 103 | 73.6 | 105 | 96.8 | 98.8 | 84.5 | 79.4 | growth at 10 µM (Malme-3M): 102%; growth at 10 µM (NCI-H322M): 99.8%; growth at 10 µM (RPMI-8226): 75.9%; growth at 10 µM (COLO 205): 103%; growth at 10 µM (A549): 79.6%; growth at 10 µM [1]: 106%; growth at 10 µM (SW-620): 99.3%; growth at 10 µM (OVCAR-8): 94.2%; growth at 10 µM [2]: 77.2%; growth at 10 µM (MOLT-4): 65.8%; growth at 10 µM [3]: 100%; growth at 10 µM (SK-MEL-28): 96.3%; growth at 10 µM (SF-295): 85.6%
